In data set [1] the target is T1, CDC7/DBF4 (Cell division cycle 7-related protein kinase/Activator of S phase kinase) (Homo sapiens, UniProt O00311). Nature of the data set: Inhibition of Cdc7/Dbf4 (unknown origin) using 0.047 uM of ATP as substrate by AlphaScreen assay. The class given is protein-complex assay. The procedure, abridged: (§1)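 Mechanism-of-action AlphaScreen run with 6 nM Cdc7/Dbf4 and 10 nM biotinylated MCM2 substrate. […] Reaction time was 2 h. Phospho-Ser53 MCM2 was read by antibody-bound acceptor beads with streptavidin donor beads. Rates and Ki were fitted to a competitive inhibition model.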
T1 sequence (Q9UBU7 whole entry): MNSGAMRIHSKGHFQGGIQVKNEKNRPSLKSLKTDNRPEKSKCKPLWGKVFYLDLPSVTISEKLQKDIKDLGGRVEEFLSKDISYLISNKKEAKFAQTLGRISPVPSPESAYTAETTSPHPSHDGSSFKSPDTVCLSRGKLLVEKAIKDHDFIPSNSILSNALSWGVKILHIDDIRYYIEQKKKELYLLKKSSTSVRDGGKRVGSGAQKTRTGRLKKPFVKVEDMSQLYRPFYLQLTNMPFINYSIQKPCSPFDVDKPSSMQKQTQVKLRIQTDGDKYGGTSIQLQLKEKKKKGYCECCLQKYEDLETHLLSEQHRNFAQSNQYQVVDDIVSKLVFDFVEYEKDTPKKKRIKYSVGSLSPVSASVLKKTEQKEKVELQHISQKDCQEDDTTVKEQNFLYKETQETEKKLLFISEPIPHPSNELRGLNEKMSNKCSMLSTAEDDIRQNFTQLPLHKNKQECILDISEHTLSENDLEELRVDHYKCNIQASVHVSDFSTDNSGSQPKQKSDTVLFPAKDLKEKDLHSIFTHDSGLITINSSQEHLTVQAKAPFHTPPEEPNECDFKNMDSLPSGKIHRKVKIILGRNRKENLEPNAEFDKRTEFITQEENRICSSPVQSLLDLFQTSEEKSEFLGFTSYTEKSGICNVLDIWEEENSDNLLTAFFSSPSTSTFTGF
T1 sequence (O00311 whole entry): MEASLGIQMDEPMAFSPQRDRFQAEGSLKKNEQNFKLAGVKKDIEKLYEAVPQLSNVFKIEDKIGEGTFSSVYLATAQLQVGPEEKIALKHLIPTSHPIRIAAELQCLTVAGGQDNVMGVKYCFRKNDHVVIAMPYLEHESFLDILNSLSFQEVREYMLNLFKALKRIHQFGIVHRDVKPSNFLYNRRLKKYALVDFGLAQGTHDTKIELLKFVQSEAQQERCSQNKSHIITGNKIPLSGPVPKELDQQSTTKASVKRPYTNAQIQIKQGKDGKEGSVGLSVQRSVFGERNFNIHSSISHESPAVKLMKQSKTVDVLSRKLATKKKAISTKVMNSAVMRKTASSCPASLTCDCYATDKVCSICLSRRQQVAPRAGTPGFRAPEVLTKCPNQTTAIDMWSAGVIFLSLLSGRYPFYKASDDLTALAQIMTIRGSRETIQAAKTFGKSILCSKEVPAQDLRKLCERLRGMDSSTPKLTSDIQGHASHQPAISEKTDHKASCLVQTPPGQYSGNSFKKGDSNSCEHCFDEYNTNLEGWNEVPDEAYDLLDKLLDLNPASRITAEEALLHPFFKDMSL
A general note: Bead proximity is the source of the signal in Alpha formats.

For data set [2], the target named is T1, CDC7/DBF4 (Cell division cycle 7-related protein kinase/Activator of S phase kinase). Nature of the data set: Inhibition of Cdc7/Dbf4 (unknown origin) using 0.094 uM of ATP as substrate by AlphaScreen assay. The class given is protein-complex assay. The procedure, abridged: as §1
The test system of data set [3] is rat MDR1. As to the kind of experiment: Efflux ratio of permeability of the compound in pig LLC-PK1 cells expressing rat MDR1. Type of data set: ADME, cell-based, Sus scrofa.
Data set [4] addresses T1, CDC7/DBF4 (Cell division cycle 7-related protein kinase/Activator of S phase kinase). Nature of the data set: Inhibition of Cdc7/Dbf4 (unknown origin) using 1.5 uM of ATP as substrate by AlphaScreen assay. Type of data set: protein-complex assay. The procedure, abridged: as §1
The target is the same in data set [5]. As to the kind of experiment: Inhibition of Cdc7/Dbf4 (unknown origin) using 0.375 uM of ATP as substrate by AlphaScreen assay. Type of data set: protein-complex assay. An outline of the steps: as §1
The target is the same in data set [6]. Nature of the data set: Inhibition of Cdc7/Dbf4 (unknown origin) using 0.023 uM of ATP as substrate by AlphaScreen assay. The class given is protein-complex assay. The procedure, abridged:
(§2)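 AlphaScreen with 6 nM Cdc7/Dbf4 and 10 nM biotinylated His/avitag MCM2 (aa1-467) substrate. Phospho-Ser53 MCM2 detected with antibody-bound Protein A acceptor and streptavidin donor beads. Rates fitted by Michaelis–Menten and double-reciprocal plots.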

Data set [7] concerns MDR1. Nature of the data set: Efflux ratio of permeability of the compound in pig LLC-PK1 cells expressing MDR1. The class given is ADME, cell-based, Sus scrofa.
A short description of data set [8]: Efflux ratio of permeability of the compound in pig LLC-PK1 cells. Type of data set: ADME, cell-based, Sus scrofa.
Data set [9] concerns the target T1, CDC7/DBF4 (Cell division cycle 7-related protein kinase/Activator of S phase kinase). As to the kind of experiment: Inhibition of Cdc7/Dbf4 (unknown origin) using 3 uM of ATP as substrate by AlphaScreen assay. The class given is protein-complex assay.
Data set [10] shares this target. As to the kind of experiment: Inhibition of Cdc7/Dbf4 (unknown origin) using 0.188 uM of ATP as substrate by AlphaScreen assay. Type of data set: protein-complex assay. The procedure, abridged:
as §1

Data set [11] is described as follows: Clearance in Sprague-Dawley rat at 2 mg/kg, iv. The class given is ADME, organism-based. Conditions: in vivo. Set-up: dose 2 mg/kg, route intravenous.
Data set [12] addresses T1, CDC7/DBF4 (Cell division cycle 7-related protein kinase/Activator of S phase kinase). Nature of the data set: Inhibition of Cdc7/Dbf4 (unknown origin) using 0.074 uM of ATP as substrate by AlphaScreen assay. Type of data set: protein-complex assay.
Data set [13] shares this target. As to the kind of experiment: Inhibition of Cdc7/Dbf4 (unknown origin) using 0.333 uM of ATP as substrate by AlphaScreen assay. Type of data set: protein-complex assay.
For data set [14], the system named is Mus musculus. As to the kind of experiment: Inhibition of Cdc7/Dbf4 in NCR nude mouse xenografted with human HCT116 cells assessed as reduction of phosphorylated MCM2 level in tumor at 150 mg/kg, iv after 1 hr. The class given is functional. To be noted: HCT-116, 1 h. An outline of the steps:
(§3)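 Female athymic NCR/nu mice, 4–6 weeks old, bearing subcutaneous HCT-116 xenografts (5 × 10^6 cells in Matrigel) grown to about 250 mm3. Single iv dose formulated in 20% HPbCD, 1% HPMC, 1% PluronicF68, pH7 at 10 mg/ml; three mice per group. Tumors were homogenized in Tris lysis buffer with protease and phosphatase inhibitors. MSD capture with total MCM2 antibody, then phospho-Ser53 or total MCM2 detection by chemiluminescence; inhibition taken from the phospho/total ratio.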
For orientation: Xenograft models place foreign cells or tissue in a host animal.

Data set [15] has as its target T1, CDC7/DBF4 (Cell division cycle 7-related protein kinase/Activator of S phase kinase). Nature of the data set: Inhibition of Cdc7/Dbf4 (unknown origin) using 2 uM of ATP as substrate by AlphaScreen assay. Type of data set: protein-complex assay.
For data set [16] the target is unchanged. Nature of the data set: Inhibition of Cdc7/Dbf4 (unknown origin) using 0.012 uM of ATP as substrate by AlphaScreen assay. The class given is protein-complex assay. The procedure, abridged: as §2
Data set [17] shares this target. As to the kind of experiment: Inhibition of Cdc7/Dbf4 (unknown origin) using 0.025 uM of ATP as substrate by AlphaScreen assay. Type of data set: protein-complex assay.
Data set [18] shares this target. As to the kind of experiment: Inhibition of Cdc7/Dbf4 (unknown origin) using 6 uM of ATP as substrate by AlphaScreen assay. The class given is protein-complex assay.
The nature of data set [19]: AUC (0 to infinity) in Sprague-Dawley rat at 2 mg/kg, iv. Conditions: plasma. Set-up: time infinity, dose 2 mg/kg, route intravenous. The class given is ADME, organism-based.
The subject of data set [20] is Mus musculus. As to the kind of experiment: Inhibition of Cdc7/Dbf4 in NCR nude mouse xenografted with human HCT116 cells assessed as reduction of phosphorylated MCM2 level in tumor at 50 mg/kg, iv after 3 hrs. To be noted: HCT-116, 3 h. The class given is functional. The procedure, abridged: as §3
Data set [21] has as its target T1, CDC7/DBF4 (Cell division cycle 7-related protein kinase/Activator of S phase kinase). Nature of the data set: Inhibition of Cdc7/Dbf4 (unknown origin) using 0.667 uM of ATP as substrate by AlphaScreen assay. The class given is protein-complex assay.
The nature of data set [22]: Oral bioavailability in Sprague-Dawley rat at 5 mg/kg. Type of data set: ADME, organism-based. To be noted: in vivo. The procedure, abridged: (§4)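 Male Sprague-Dawley rats given 5 mg/kg orally in 2% HPMC, 1% Tween80, pH2 (an iv arm received 2 mg/kg in DMSO). Plasma was sampled from 0.25 to 24 h and analyzed by LC/MS.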
Data set [23] deals with T1, CDC7/DBF4 (Cell division cycle 7-related protein kinase/Activator of S phase kinase). As to the kind of experiment: Inhibition of Cdc7/Dbf4 (unknown origin) using 1 uM of ATP as substrate by AlphaScreen assay. Type of data set: protein-complex assay.
The nature of data set [24]: Terminal half life in Sprague-Dawley rat at 5 mg/kg, po. The class given is ADME, organism-based. Set-up: dose 5 mg/kg, route oral. To be noted: in vivo, read-out: beta t1/2 (converted). The procedure, abridged: as §4
Data set [25] in a line: Apparent oral clearance in Sprague-Dawley rat at 5 mg/kg, po. The class given is ADME, organism-based. Set-up: dose 5 mg/kg, route oral. To be noted: in vivo.
The nature of data set [26]: Cmax in Sprague-Dawley rat at 5 mg/kg, po. Type of data set: ADME, organism-based. Set-up: dose 5 mg/kg, route oral. To be noted: in vivo.
The nature of data set [27]: Mean residence time in Sprague-Dawley rat at 2 mg/kg, iv. The class given is ADME, organism-based. Further details: dose 2 mg/kg, route intravenous. To be noted: in vivo.
Data set [28] has as its system Mus musculus. Nature of the data set: Inhibition of Cdc7/Dbf4 in NCR nude mouse xenografted with human HCT116 cells assessed as reduction of phosphorylated MCM2 level in tumor at 150 mg/kg, iv after 3 hrs. Type of data set: functional. Conditions: HCT-116, 3 h. The procedure, abridged: as §3
For data set [29], the target named is T1, CDC7/DBF4 (Cell division cycle 7-related protein kinase/Activator of S phase kinase). Nature of the data set: Inhibition of Cdc7/Dbf4 (unknown origin) using 18 uM of ATP as substrate by AlphaScreen assay. Type of data set: protein-complex assay.
For data set [30], the system named is Plasma. As to the kind of experiment: Unbound plasma concentration in NCR nude mouse xenografted with human HCT116 cells at 150 mg/kg, iv after 1 hr. Set-up: dose 150 mg/kg, route intravenous. Conditions: in vivo. The class given is ADME, organism-based, HCT-116. An outline of the steps: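 HCT-116 xenograft NCR/nu mice (three per group) were given a single iv dose in 20% HPbCD, 1% HPMC, 1% PluronicF68, pH7 at 10 mg/ml. Plasma collected at the time points was measured by LC/MS. Values were converted to unbound concentrations using percent plasma protein binding in mouse serum.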

Data set [31] can be described thus: Fraction unbound in mouse plasma. Type of data set: ADME, cell-free.
In data set [32] the target is T1, CDC7/DBF4 (Cell division cycle 7-related protein kinase/Activator of S phase kinase). As to the kind of experiment: Inhibition of Cdc7/Dbf4 (unknown origin) using 0.111 uM of ATP as substrate by AlphaScreen assay. The class given is protein-complex assay.
Data set [33] is described as follows: Tmax in Sprague-Dawley rat at 5 mg/kg, po. Type of data set: ADME, organism-based. Set-up: dose 5 mg/kg, route oral. Conditions: in vivo. The procedure, abridged: as §4
A short description of data set [34]: Half life in Sprague-Dawley rat at 2 mg/kg, iv. Conditions: in vivo. Set-up: dose 2 mg/kg, route intravenous. The class given is ADME, organism-based.

Molecules are shown by their SMILES.

Broadly, the IC50 is the concentration needed to halve the response being measured. A word on the efflux ratio: it is the permeability from basolateral to apical divided by that in the opposite direction, in the common usage. Usually clearance stands for the rate of elimination divided by the concentration. In general, inhibition in vivo refers to the share of the control response that was lost under treatment. One may read the AUC(0-inf) as the area under the concentration-time curve extrapolated to infinity. Read a high AUC(0-inf) as high exposure. The term bioavailability denotes the share of a dose that reaches the circulation, judged against a reference dose that is usually intravenous. A higher bioavailability goes with good availability. The term CL/F denotes the apparent clearance, not corrected for the fraction that reaches the circulation. What is called Cmax is the maximum level reached in the sampled fluid or tissue. Broadly, the MRT is a mean duration of stay, worked out from the concentration-time curve. The fraction unbound is free concentration divided by total concentration. A low value points to little free substance. The Tmax is the time from dosing to the highest level.

As to `CCOC(=O)c1sc(-c2ccncc2)nc1O`, the half-inhibitory concentration (IC50) in [1] worked out at 405 nM; in data set [2], 528 nM; in data set [4] it was 318 nM; in data set [5], 546 nM; in data set [6] it was 300 nM; in data set [9], 419 nM. This compound also yielded an IC50 in data set [10] of 547 nM. For the same compound, the efflux ratio in data set [3], in data set [7] and in data set [8] was 1 in each case.

Regarding `NC(=O)c1sc(-c2ccnc(N)n2)nc1-c1ccc(Cl)cc1Cl`, in [11], the clearance is 64.8 mL/min/kg. Moreover, the IC50 came to 64 nM in data set [12]; 20 nM in data set [13]; 10 nM in data set [15]; 17 nM in [16]; 40 nM in [17]; 13 nM in data set [18]. The IC50 in data set [21] is 14 nM; in data set [23], 10 nM; in data set [29] it was 23 nM; in data set [32], 29 nM. Further, the inhibition in vivo at 150 mg/kg in [14] was 30%; in data set [28], 38%. Besides, the AUC(0-inf) in data set [19] stood at 521 ng·h/mL. The inhibition in vivo at 50 mg/kg in data set [20] was 39%. In data set [22], this compound had a bioavailability of 6.58%. The half-life in data set [24] was 3.73 h; in [34], 6.56 h. Further, the CL/F in data set [25] was 1050 mL/min/kg. Further, the peak concentration (Cmax) in data set [26] came out at 13 ng/mL. The mean residence time (MRT) in data set [27] was found to be 1.15 h. The “Cp(f)” value in data set [30] amounted to 5 µM. This compound gave a fraction unbound in [31] of 0.09. For the same compound, the Tmax in data set [33] was determined as 2.17 h.

For the origin of these results see ChEMBL document CHEMBL3259739, “Synthesis and structure-activity relationship of trisubstituted thiazoles as Cdc7 kinase inhibitors” (Eur J Med Chem, 2014).
